Activity calls are given as the source filed them. No cut-off for these calls is given here.

Data set [1] is described as follows: Dissociation constant, pKa of the compound. In kind it is physicochemical.
The test system of data set [2] is Vesicular stomatitis virus. Put plainly: Antiviral activity against Vesicular stomatitis virus infected in primary rabbit kidney cells assessed as inhibition of virus-induced cytopathogenicity. It counts as functional.
Data set [3] relates to Human alphaherpesvirus 1. Kind of data set: Antiviral activity against HSV1 KOS infected in human skin fibroblasts assessed as inhibition of virus-induced cytopathogenicity. In kind it is functional, organism-based. For orientation: Protection from cytopathic effect is a common read-out in antiviral testing.
The nature of data set [4]: Cytotoxicity against primary rabbit kidney cells assessed as change in cell morphology. It counts as cell-based, Oryctolagus cuniculus.
Data set [5] in a line: Cytotoxicity against human skin fibroblasts assessed as change in cell morphology. Conditions: skin fibroblast.
The subject of data set [6] is Human alphaherpesvirus 1. Put plainly: Antiviral activity against HSV1 KOS infected in primary rabbit kidney cells assessed as inhibition of virus-induced cytopathogenicity. It counts as functional.
A short description of data set [7]: Cytotoxicity against human skin fibroblasts assessed as inhibition of DNA synthesis by labeled thymidine/2'-deoxyuridine assay. The conditions noted are these: skin fibroblast. Summed up: (§1)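 DNA synthesis in cultures (primary rabbit kidney cells or human skin fibroblasts) exposed to the analogues was monitored by incorporation of labeled thymidine or labeled 2'-deoxyuridine.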

Data set [8] can be described thus: Cytotoxicity against primary rabbit kidney cells assessed as inhibition of DNA synthesis by labeled thymidine/2'-deoxyuridine assay. In kind it is cell-based, Oryctolagus cuniculus. Summed up: as §1

On to `O=c1[nH]c(=O)n([C@@H]2O[C@H](CO)[C@@H](O)[C@@H]2O)cc1I`, for which the pKa – broadly, the negative logarithm of the acid dissociation constant – in data set [1] turned out to be 8.

For `Cc1cn([C@@H]2O[C@H](CO)[C@@H](O)[C@@H]2O)c(=O)[nH]c1=O`, the ID50 in data set [2] is over 1 ×10⁻⁴ M; in the data set on Human alphaherpesvirus 1 [6] it was 3.9 ×10⁻⁷ M. Moreover, the Antiviral activity entry with Human alphaherpesvirus 1 [3] was “Active”. In addition, the Activity entry in data set [4] and in data set [5] was “Non-toxic” throughout.

With `O=c1ccn([C@@H]2O[C@H](CO)[C@@H](O)[C@@H]2O)c(=O)[nH]1` [ARAURIDINE], the ID50 in data set [2] is listed as over 1 ×10⁻⁴ M; in the data set with Human alphaherpesvirus 1 [6] it was 4.1 ×10⁻⁵ M. For the same compound, the Antiviral activity entry with Human alphaherpesvirus 1 [3] was “Active”. The Activity result in data set [4] and in data set [5] was “Non-toxic” each time.

`O=c1[nH]c(=O)n([C@@H]2O[C@H](CO)[C@@H](O)[C@@H]2O)cc1[N+](=O)[O-]`: the values for the ID50 (in data set [2]; in the data set with Human alphaherpesvirus 1 [6]) were over 1 ×10⁻⁴ M and over 6.9 ×10⁻⁴ M, respectively. Moreover, the Antiviral activity result in the data set with Human alphaherpesvirus 1 [3] was “Active”. For the same compound, in data set [1], the pKa was found to be 5.7. Also, the Activity entry in data set [7], in data set [4], in data set [5] and in data set [8] was “Non-toxic” throughout.

`O=c1[nH]c(=O)n([C@@H]2O[C@H](CO)[C@@H](O)[C@@H]2O)cc1O`: the ID50 is on record as over 1 ×10⁻⁴ M in data set [2] and over 3.9 ×10⁻⁴ M with Human alphaherpesvirus 1 [6]. Besides, the Antiviral activity result in the data set on Human alphaherpesvirus 1 [3] is “Active”. This compound returned a pKa in data set [1] of 7.8. Besides, the Activity entry in data set [7], in data set [4], in data set [5] and in data set [8] was “Non-toxic” in each case.

With `O=c1[nH]c(=O)n([C@@H]2O[C@H](CO)[C@@H](O)[C@@H]2O)cc1Br`, the pKa in data set [1] was 8.

As to `N#Cc1cn([C@@H]2O[C@H](CO)[C@@H](O)[C@@H]2O)c(=O)[nH]c1=O`, the ID50 was over 1 ×10⁻⁴ M in data set [2] and over 3.7 ×10⁻⁴ M with Human alphaherpesvirus 1 [6]. Besides, the Antiviral activity entry with Human alphaherpesvirus 1 [3] was “Active”. In data set [1], this compound returned a pKa of 6.8. Further, the Activity result in data set [7], in data set [4], in data set [5] and in data set [8] was “Non-toxic” each time.
